Assay results reported in ChEMBL document CHEMBL1127442, “Triazolinone biphenylsulfonamide derivatives as orally active angiotensin II antagonists with potent AT1 receptor affinity and enhanced AT2 affinity” (J Med Chem, 1994).

How the values were obtained:
[1] = tested on: Rattus norvegicus; assay: Time from onset of action until significant (i.e., >=30%) inhibition of pressor response is no longer observed, at 1 (mg/kg) peroral dose; type: functional
Outline: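 Conscious catheterized male Sprague-Dawley rats received compound iv or po as the water-soluble potassium salt, or in PEG 400 orally. AII (0.1 μg/kg iv) boluses were repeated at intervals while the compound was active.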

[2] = molecular target: T1, Type-1 angiotensin II receptor (Oryctolagus cuniculus, UniProt P34976); assay: In vitro inhibitory activity against angiotensin II rabbit aorta AT1 receptor using radioligand [125I]-Sar Ile-AII; type: tissue-based
T1 sequence (P34976 whole entry): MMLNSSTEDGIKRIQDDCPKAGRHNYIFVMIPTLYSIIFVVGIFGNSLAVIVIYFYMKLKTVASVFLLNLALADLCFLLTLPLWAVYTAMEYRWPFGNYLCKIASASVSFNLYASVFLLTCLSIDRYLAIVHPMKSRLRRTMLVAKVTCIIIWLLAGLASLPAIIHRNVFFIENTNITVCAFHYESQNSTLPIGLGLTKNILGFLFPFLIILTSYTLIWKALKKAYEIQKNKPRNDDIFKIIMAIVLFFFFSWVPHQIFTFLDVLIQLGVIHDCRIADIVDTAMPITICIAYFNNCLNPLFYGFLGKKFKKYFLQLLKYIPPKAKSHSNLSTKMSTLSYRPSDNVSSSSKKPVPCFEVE

[3] = tested on: Rattus norvegicus; assay: Inhibition of AII pressor response by the compound in conscious, normotensive rats, at 1 (mg/kg) intravenous dose; type: functional
Outline: (§1)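 Male Sprague-Dawley rats (300-400 g) were conscious and catheterized for iv dosing and arterial pressure. Compound was given iv or po as the potassium salt in water, with PEG 400 for some oral doses. […] Peak inhibition is the mean of ≥2 rats.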

[4] = tested on: Rattus norvegicus; assay: Inhibition of AII pressor response by the compound in conscious, normotensive rats, at 1 (mg/kg) peroral dose; type: functional; outline: as §1
[5] = molecular target: T2, Type-2 angiotensin II receptor (Rattus norvegicus, UniProt P35351); assay: In vitro inhibitory activity against angiotensin II rat midbrain AT2 receptor using radioligand [125I]-Sar Ile-AII
T2 sequence (P35351 whole entry): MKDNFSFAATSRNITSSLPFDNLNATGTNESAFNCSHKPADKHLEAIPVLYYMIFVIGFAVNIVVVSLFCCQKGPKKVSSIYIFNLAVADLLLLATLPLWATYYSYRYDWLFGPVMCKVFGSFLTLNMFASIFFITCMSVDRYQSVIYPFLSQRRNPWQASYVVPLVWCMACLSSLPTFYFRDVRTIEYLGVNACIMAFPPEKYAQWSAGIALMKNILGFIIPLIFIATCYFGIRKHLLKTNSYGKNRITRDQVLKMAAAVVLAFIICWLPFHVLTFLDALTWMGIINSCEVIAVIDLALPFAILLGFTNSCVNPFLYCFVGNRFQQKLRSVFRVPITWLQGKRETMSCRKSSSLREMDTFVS
Outline: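 Dithiothreitol ([…]) was added to the assay mixture to abolish residual AT1 binding. Tubes were run in duplicate, and IC50 came from nonlinear regression of displacement curves.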

[6] = tested on: Rattus norvegicus; assay: Time from onset of action until significant (i.e., >=30%) inhibition of pressor response is no longer observed, at 1 (mg/kg) intravenous dose; type: functional

SMILES | IC50 [2] | IC50 [5] | Duration [1] | Inhibition [3] | Inhibition [4] | Duration [6]
CCCCc1nn(-c2ccccc2C(F)(F)F)c(=O)n1Cc1ccc(-c2ccccc2S(=O)(=O)NC(=O)c2cc3ccccc3s2)cc1 | 0.00031 µM | 0.43 µM |  |  |  | 
CCCCc1nn(-c2ccccc2C(F)(F)F)c(=O)n1Cc1ccc(-c2ccccc2S(=O)(=O)Nc2ccc([N+](=O)[O-])cc2)cc1 | 0.078 µM | 5.2 µM |  |  |  | 
CCCCc1nn(-c2ccccc2C(F)(F)F)c(=O)n1Cc1ccc(-c2ccccc2S(=O)(=O)NC(=O)C2CC3CCC2C3)cc1 (stereo not given) | 0.00039 µM | 0.1 µM |  |  |  | 
CCCCc1nn(-c2ccccc2C(F)(F)F)c(=O)n1Cc1ccc(-c2ccccc2S(=O)(=O)NC(=O)C2SCCS2)cc1 | 0.00035 µM | 0.035 µM |  |  |  | 
CCCCc1nn(-c2ccccc2C(F)(F)F)c(=O)n1Cc1ccc(-c2ccccc2S(=O)(=O)NC(=O)c2cccc(C(F)(F)F)c2)cc1 | 0.0033 µM | 0.58 µM |  |  |  | 
CCCCc1nn(-c2ccccc2C(F)(F)F)c(=O)n1Cc1ccc(-c2ccccc2S(=O)(=O)NC(=O)c2ccc(Cl)cc2)cc1 | 0.0012 µM | 0.52 µM |  |  |  | 
CCCCc1nn(-c2ccccc2C(F)(F)F)c(=O)n1Cc1ccc(-c2ccccc2S(=O)(=O)NC(=O)c2ccccc2Cc2ccccc2)cc1 | 0.00082 µM | 0.19 µM |  |  |  | 
CCCc1nn(-c2ccccc2C(F)(F)F)c(=O)n1Cc1ccc(-c2ccccc2S(=O)(=O)NC(=O)c2ccccc2)cc1 | 0.013 µM | 0.52 µM |  |  |  | 
CCCCc1nn(-c2ccccc2C(F)(F)F)c(=O)n1Cc1ccc(-c2ccccc2S(=O)(=O)NC(=O)C2CCCO2)cc1 (stereo not given) | 0.0043 µM | 0.18 µM |  |  |  | 
CCCCc1nn(-c2ccccc2C(F)(F)F)c(=O)n1Cc1ccc(-c2ccccc2S(=O)(=O)NC(=O)c2ccc(F)cc2)cc1 | 0.00068 µM | 0.5 µM |  |  |  | 
CCCCc1nn(-c2ccccc2C(F)(F)F)c(=O)n1Cc1ccc(-c2ccccc2S(=O)(=O)NC(=O)c2ccccc2OC)cc1 | 0.00041 µM | 0.072 µM |  |  |  | 
CCCCc1nn(-c2ccccc2C(F)(F)F)c(=O)n1Cc1ccc(-c2ccccc2S(=O)(=O)NC(=O)C2CCCCC2)cc1 | 0.00015 µM | 0.16 µM |  |  |  | 
CCCCc1nn(-c2ccccc2C(F)(F)F)c(=O)n1Cc1ccc(-c2ccccc2S(=O)(=O)NC(=O)C2(C)SCCS2)cc1 | 0.00022 µM | 0.08 µM |  |  |  | 
CCCCc1nn(-c2ccccc2C(F)(F)F)c(=O)n1Cc1ccc(-c2ccccc2S(=O)(=O)NC(=O)c2ccccc2-c2ccccc2)cc1 | 0.0006 µM | 0.33 µM |  |  |  | 
CCCCc1nn(-c2ccccc2C(F)(F)F)c(=O)n1Cc1ccc(-c2ccccc2S(=O)(=O)NC(=O)c2ccc(OC)cc2)cc1 | 0.00074 µM | 0.5 µM |  |  |  | 
CC1CC1Cc1nn(-c2ccccc2C(F)(F)F)c(=O)n1Cc1ccc(-c2ccccc2S(=O)(=O)NC(=O)c2ccccc2)cc1 (stereo not given) | 0.0058 µM | 0.5 µM |  |  |  | 
CCCCc1nn(-c2ccccc2Cl)c(=O)n1Cc1ccc(-c2ccccc2S(=O)(=O)NC(=O)c2ccccc2)cc1 | 0.0014 µM | 0.59 µM |  |  |  | 
CCCCc1nn(-c2ccccc2C(F)(F)F)c(=O)n1Cc1ccc(-c2ccccc2S(=O)(=O)NC(=O)C2(C)CC2)cc1 | 0.0008 µM | 0.076 µM |  |  |  | 
CCCCc1nn(-c2ccccc2C(F)(F)F)c(=O)n1Cc1ccc(-c2ccccc2S(=O)(=O)NC(=O)CCOC)cc1 | 0.002 µM | 0.27 µM |  |  |  | 
CCCCc1nn(-c2ccccc2C(F)(F)F)c(=O)n1Cc1ccc(-c2ccccc2S(=O)(=O)NC(=O)C2CCCCCC2)cc1 | 0.0003 µM | 0.27 µM |  |  |  | 
CCCCc1nn(-c2ccccc2C(F)(F)F)c(=O)n1Cc1ccc(-c2ccccc2S(=O)(=O)NC(=O)c2occc2C)cc1 | 0.00021 µM | 0.046 µM | >3.5 h | 92% | 71% | >6 h
CCCCc1nn(-c2ccccc2C(F)(F)F)c(=O)n1Cc1ccc(-c2ccccc2S(=O)(=O)NC(=O)CCCCCN)cc1 | 0.0013 µM | 0.1 µM |  |  |  | 
CCCCc1nn(-c2ccccc2C(F)(F)F)c(=O)n1Cc1ccc(-c2ccccc2S(=O)(=O)NC(=O)C2CC2C)cc1 (stereo not given) | 0.00056 µM | 0.12 µM |  |  |  | 
CCCCc1nn(-c2ccccc2C(F)(F)F)c(=O)n1Cc1ccc(-c2ccccc2S(=O)(=O)NC(=O)c2cc(Br)sc2Br)cc1 | 0.00067 µM | 0.084 µM |  |  |  | 
CCCCc1nn(-c2ccccc2C(F)(F)F)c(=O)n1Cc1ccc(-c2ccccc2S(=O)(=O)NC(=O)c2c(C)cccc2C)cc1 | 0.0059 µM | 0.19 µM |  |  |  | 
CCCCc1nn(-c2ccccc2C(F)(F)F)c(=O)n1Cc1ccc(-c2ccccc2S(=O)(=O)NC(=O)c2ccccc2C(F)(F)F)cc1 | 0.00027 µM | 0.22 µM |  |  |  | 
CCCCc1nn(-c2ccccc2C(F)(F)F)c(=O)n1Cc1ccc(-c2ccccc2S(=O)(=O)NC(=O)c2cc(OC)c(OC)c(OC)c2)cc1 | 0.021 µM | 6.5 µM |  |  |  | 
CCCCc1nn(-c2ccccc2C(F)(F)F)c(=O)n1Cc1ccc(-c2ccccc2S(=O)(=O)NC(=O)c2ccoc2C)cc1 | 0.003 µM | 0.11 µM |  |  |  | 
CCCCc1nn(-c2ccccc2C(F)(F)F)c(=O)n1Cc1ccc(-c2ccccc2S(=O)(=O)NC(=O)OCC)cc1 | 0.0022 µM | 0.075 µM |  |  |  | 
CCCCc1nn(-c2ccccc2C(F)(F)F)c(=O)n1Cc1ccc(-c2ccccc2S(=O)(=O)NS(=O)(=O)c2ccccc2)cc1 | 0.0002 µM | 2.4 µM |  |  |  | 

The next lines start with results.

IC50 [2] | IC50 [5] | SMILES | Duration [1] | Inhibition [3] | Inhibition [4] | Duration [6]
0.00094 µM | 0.54 µM | CCCCc1nn(-c2ccccc2C(F)(F)F)c(=O)n1Cc1ccc(-c2ccccc2S(=O)(=O)NC(=O)c2cccs2)cc1 | 4.3 h | 76% | 61% | >5.5 h
0.0008 µM | 0.15 µM | CCCCc1nn(-c2ccccc2C(F)(F)F)c(=O)n1Cc1ccc(-c2ccccc2S(=O)(=O)NC(=O)C(C)C)cc1 | 1.3 h | 100% | 45% | >6 h
0.00056 µM | 0.11 µM | CCCCc1nn(-c2ccccc2C(F)(F)F)c(=O)n1Cc1ccc(-c2ccccc2S(=O)(=O)NC(=O)c2ccccc2C)cc1 | >2 h | 89% | 57% | >6 h
0.00011 µM | 0.036 µM | CCCCc1nn(-c2ccccc2C(F)(F)F)c(=O)n1Cc1ccc(-c2ccccc2S(=O)(=O)NC(=O)c2ccccc2Cl)cc1 | >6 h |  |  | >24 h
0.0029 µM | 0.45 µM | CCCCCCCC(=O)NS(=O)(=O)c1ccccc1-c1ccc(Cn2c(CCCC)nn(-c3ccccc3C(F)(F)F)c2=O)cc1 |  |  |  | 
0.0039 µM | 0.7 µM | CCCCc1nn(-c2ccccc2C(F)(F)F)c(=O)n1Cc1ccc(-c2ccccc2S(=O)(=O)NC(=O)c2ccoc2)cc1 |  |  |  | 
0.00072 µM | 0.78 µM | CCCCc1nn(-c2ccccc2C(F)(F)F)c(=O)n1Cc1ccc(-c2ccccc2S(=O)(=O)NC(=O)c2cccc(Cl)c2Cl)cc1 |  |  |  | 
0.0004 µM | 0.045 µM | CCCCc1nn(-c2ccccc2C(F)(F)F)c(=O)n1Cc1ccc(-c2ccccc2S(=O)(=O)NC(=O)c2ccccc2Br)cc1 |  |  |  | 
0.00081 µM | 0.08 µM | CCCCc1nn(-c2ccccc2C(F)(F)F)c(=O)n1Cc1ccc(-c2ccccc2S(=O)(=O)NC(=O)c2sccc2C)cc1 |  |  |  | 
0.0018 µM | 5.5 µM | CCCCc1nn(-c2ccccc2C(F)(F)F)c(=O)n1Cc1ccc(-c2ccccc2NS(=O)(=O)C(F)(F)F)cc1 |  |  |  | 
0.0055 µM | > 0.3 µM | O=C(NS(=O)(=O)c1ccccc1-c1ccc(Cn2c(CCCC(F)(F)F)nn(-c3ccccc3C(F)(F)F)c2=O)cc1)c1ccccc1 |  |  |  | 
0.00064 µM | 0.19 µM | CCCCc1nn(-c2ccccc2C(F)(F)F)c(=O)n1Cc1ccc(-c2ccccc2S(=O)(=O)NC(=O)c2ccc(C)s2)cc1 |  |  |  | 
0.00075 µM | 0.38 µM | CCCCc1nn(-c2ccccc2C(F)(F)F)c(=O)n1Cc1ccc(-c2ccccc2S(=O)(=O)NC(=O)COCC)cc1 |  |  |  | 
0.0026 µM | 0.13 µM | CCCCc1nn(-c2ccccc2C(F)(F)F)c(=O)n1Cc1ccc(-c2ccccc2S(=O)(=O)NC(=O)NC(C)(C)C)cc1 |  |  |  | 
0.00084 µM | 0.1 µM | CCCCc1nn(-c2ccccc2C(F)(F)F)c(=O)n1Cc1ccc(-c2ccccc2S(=O)(=O)NC(=O)C2CCC2)cc1 |  |  |  | 
0.001 µM | 0.31 µM | CCCCc1nn(-c2ccccc2C(F)(F)F)c(=O)n1Cc1ccc(-c2ccccc2S(=O)(=O)NC(=O)c2cc(C)oc2C)cc1 |  |  |  | 
